Activity calls are given as the source filed them. No cut-off for these calls is given here.
What was measured:
[1] = target: 5-hydroxytryptamine receptor 4 (Homo sapiens, UniProt Q13639); assay: Displacement of [3H]LSD from human 5-HT4 receptor expressed in HEK cell membranes after 1.5 hrs by microbeta scintillation counting method
In short: (§1)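 Radioligand binding performed by the NIMH Psychoactive Drug Screening Program. Crude membranes from cells expressing recombinant receptor, with [3H]LSD, in 50 mM Tris-HCl, 10 mM MgCl2, 1 mM EDTA, pH 7.4. Eleven test concentrations. Incubated 1.5 h at room temperature, protected from light. Filtered onto PEI-soaked GF/B filters, then scintillation counting. IC50 converted to Ki; at least three experiments in triplicate.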

[2] = target: 5-hydroxytryptamine receptor 5A (Homo sapiens, UniProt P47898); assay: Displacement of [3H]LSD from human 5-HT5A receptor expressed in HEK cell membranes after 1.5 hrs by microbeta scintillation counting method; in short: as §1
5-hydroxytryptamine receptor 5A, sequence (P47898 whole entry, the tested form may be a part): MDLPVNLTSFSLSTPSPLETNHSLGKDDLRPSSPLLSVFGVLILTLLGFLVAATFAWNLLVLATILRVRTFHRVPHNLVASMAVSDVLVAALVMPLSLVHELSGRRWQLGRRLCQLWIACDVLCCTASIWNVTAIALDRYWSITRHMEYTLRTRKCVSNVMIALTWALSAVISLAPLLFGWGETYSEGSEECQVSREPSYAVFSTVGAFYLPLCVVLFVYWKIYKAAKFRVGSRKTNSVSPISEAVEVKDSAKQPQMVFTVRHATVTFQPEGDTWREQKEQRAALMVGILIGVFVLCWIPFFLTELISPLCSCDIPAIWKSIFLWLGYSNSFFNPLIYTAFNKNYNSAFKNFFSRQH

[3] = target: T1, 5-hydroxytryptamine receptor 7 (Homo sapiens, UniProt P34969); assay: Agonist activity at tTA containing TCS cleavage site-fused 5-HT7 receptor (unknown origin) expressed in tTA-dependent luciferase reporter/TEV-fused beta-arrestin2 expressing HTLA cells assessed as induction of beta-arrestin2 recruitment after 22 hrs by Tango assay relative to 5-HT; type: functional, cell-based
T1 sequence (P34969 whole entry, the tested form may be a part): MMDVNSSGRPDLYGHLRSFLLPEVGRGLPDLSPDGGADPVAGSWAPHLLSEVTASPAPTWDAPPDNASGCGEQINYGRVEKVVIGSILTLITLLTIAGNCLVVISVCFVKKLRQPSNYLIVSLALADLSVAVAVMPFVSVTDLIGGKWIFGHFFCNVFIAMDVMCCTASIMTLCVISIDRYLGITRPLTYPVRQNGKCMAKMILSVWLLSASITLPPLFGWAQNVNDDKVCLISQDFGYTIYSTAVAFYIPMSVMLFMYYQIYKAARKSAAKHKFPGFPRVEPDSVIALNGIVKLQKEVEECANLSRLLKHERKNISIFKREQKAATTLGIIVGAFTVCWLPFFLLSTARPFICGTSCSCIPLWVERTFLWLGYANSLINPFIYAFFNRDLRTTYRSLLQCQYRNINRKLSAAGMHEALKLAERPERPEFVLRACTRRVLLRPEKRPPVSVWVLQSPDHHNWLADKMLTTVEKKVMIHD
In short: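 HTLA cells (HEK293 stably expressing tTA-dependent luciferase reporter and β-arrestin2-TEV) transiently transfected with 5-HT7R-TCS-tTA. Plated in 1% dialysed FBS medium for 6 h, then given test compounds at 0.01 nM-100 μM final, about 22 h. Antagonist mode adds 1 μM 5-HT. BrightGlo luminescence read. Normalised to 5-HT (100%) and vehicle (0%). Three experiments, at least triplicate.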

Homo sapiens [4] = organism: Homo sapiens; assay: Selectivity index, ratio of Ki for human 5-HT2B receptor to Ki for human 5-HT7 receptor
In short: (§2)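 Selectivity index taken as Ki at the other 5-HT receptor subtype divided by Ki at 5-HT7R, each from [3H]LSD membrane binding run by the NIMH PDSP. Ki values are means of at least three experiments in triplicate.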

[5] = target: 5-hydroxytryptamine receptor 1E (Homo sapiens, UniProt P28566); assay: Displacement of [3H]LSD from human 5-HT1E receptor expressed in HEK cell membranes after 1.5 hrs by microbeta scintillation counting method; in short: as §1
5-hydroxytryptamine receptor 1E, sequence (P28566 whole entry): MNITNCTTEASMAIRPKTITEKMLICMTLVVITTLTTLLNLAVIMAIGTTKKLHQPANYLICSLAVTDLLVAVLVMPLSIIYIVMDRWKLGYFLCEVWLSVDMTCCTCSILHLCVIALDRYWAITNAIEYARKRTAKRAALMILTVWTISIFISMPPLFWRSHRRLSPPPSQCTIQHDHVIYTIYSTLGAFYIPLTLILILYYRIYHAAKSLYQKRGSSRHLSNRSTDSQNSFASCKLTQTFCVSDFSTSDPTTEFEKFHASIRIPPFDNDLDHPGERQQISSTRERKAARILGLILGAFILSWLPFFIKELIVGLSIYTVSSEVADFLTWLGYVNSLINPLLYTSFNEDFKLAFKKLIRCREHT

[6] = target: 5-hydroxytryptamine receptor 1D (Homo sapiens, UniProt P28221); assay: Displacement of [3H]LSD from human 5-HT1D receptor expressed in HEK cell membranes after 1.5 hrs by microbeta scintillation counting method; in short: as §1
5-hydroxytryptamine receptor 1D, sequence (P28221 whole entry): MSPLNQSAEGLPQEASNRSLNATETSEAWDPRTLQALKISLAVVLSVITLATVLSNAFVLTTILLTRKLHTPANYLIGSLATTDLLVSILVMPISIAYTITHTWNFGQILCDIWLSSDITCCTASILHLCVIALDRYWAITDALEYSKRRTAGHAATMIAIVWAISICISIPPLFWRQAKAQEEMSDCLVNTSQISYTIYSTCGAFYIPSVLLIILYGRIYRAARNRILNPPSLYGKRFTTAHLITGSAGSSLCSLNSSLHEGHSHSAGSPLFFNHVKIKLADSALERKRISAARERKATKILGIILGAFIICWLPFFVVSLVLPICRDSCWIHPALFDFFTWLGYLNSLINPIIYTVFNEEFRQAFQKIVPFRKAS

[7] = target: T2, 5-hydroxytryptamine receptor 3A (Homo sapiens, UniProt P46098); assay: Displacement of [3H]LSD from human 5-HT3 receptor expressed in HEK cell membranes after 1.5 hrs by microbeta scintillation counting method; in short: as §1
T2 sequence (P46098 whole entry): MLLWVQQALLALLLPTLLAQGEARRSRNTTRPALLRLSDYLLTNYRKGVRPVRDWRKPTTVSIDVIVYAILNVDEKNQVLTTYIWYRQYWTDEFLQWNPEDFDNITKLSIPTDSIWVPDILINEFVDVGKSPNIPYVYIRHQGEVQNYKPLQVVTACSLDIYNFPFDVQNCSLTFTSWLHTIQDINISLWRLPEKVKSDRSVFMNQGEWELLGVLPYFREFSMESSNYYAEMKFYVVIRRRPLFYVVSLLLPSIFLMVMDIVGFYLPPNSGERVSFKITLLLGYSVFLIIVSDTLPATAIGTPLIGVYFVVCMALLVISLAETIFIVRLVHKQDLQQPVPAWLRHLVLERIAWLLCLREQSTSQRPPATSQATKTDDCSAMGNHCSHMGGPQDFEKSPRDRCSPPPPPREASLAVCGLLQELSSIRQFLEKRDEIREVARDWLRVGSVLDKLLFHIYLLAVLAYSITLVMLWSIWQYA

[8] = target: T3, 5-hydroxytryptamine receptor 1A (Homo sapiens, UniProt P08908); assay: Displacement of [3H]LSD from human 5-HT1A receptor expressed in HEK cell membranes after 1.5 hrs by microbeta scintillation counting method; in short: as §1
T3 sequence (P08908 whole entry): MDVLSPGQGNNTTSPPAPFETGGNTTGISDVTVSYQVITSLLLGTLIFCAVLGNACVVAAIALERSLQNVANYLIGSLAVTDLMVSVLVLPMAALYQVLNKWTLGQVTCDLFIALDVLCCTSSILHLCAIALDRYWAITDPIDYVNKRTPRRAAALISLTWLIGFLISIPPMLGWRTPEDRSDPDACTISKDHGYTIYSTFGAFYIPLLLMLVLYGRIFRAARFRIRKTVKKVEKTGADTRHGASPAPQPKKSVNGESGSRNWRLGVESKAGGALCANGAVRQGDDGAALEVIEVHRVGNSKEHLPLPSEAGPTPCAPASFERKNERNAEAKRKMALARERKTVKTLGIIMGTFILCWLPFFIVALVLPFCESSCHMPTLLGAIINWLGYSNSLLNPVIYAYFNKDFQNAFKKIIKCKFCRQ

[9] = target: T1, 5-hydroxytryptamine receptor 7
[10] = target: T4, 5-hydroxytryptamine receptor 2C (Homo sapiens, UniProt P28335); assay: Displacement of [3H]LSD from human 5-HT2C receptor expressed in HEK cell membranes after 1.5 hrs by microbeta scintillation counting method; in short: as §1
T4 sequence (P28335 whole entry): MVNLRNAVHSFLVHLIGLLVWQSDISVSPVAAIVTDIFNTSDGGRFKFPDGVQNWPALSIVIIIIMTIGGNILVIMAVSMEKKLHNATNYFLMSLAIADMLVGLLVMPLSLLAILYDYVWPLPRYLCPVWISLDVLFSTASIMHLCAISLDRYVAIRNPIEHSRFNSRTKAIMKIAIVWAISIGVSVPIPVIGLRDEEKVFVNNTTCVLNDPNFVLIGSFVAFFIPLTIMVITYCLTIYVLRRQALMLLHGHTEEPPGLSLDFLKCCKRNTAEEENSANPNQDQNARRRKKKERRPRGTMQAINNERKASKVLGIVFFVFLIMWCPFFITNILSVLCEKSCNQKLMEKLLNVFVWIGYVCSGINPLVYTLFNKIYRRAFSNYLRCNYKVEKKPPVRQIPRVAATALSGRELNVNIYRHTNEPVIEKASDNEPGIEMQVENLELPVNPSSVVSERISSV

Homo sapiens [11] = organism: Homo sapiens; assay: Selectivity index, ratio of Ki for human 5-HT2C receptor to Ki for human 5-HT7 receptor; in short: as §2
[12] = target: T1, 5-hydroxytryptamine receptor 7; remark: listed apart in the source
[13] = target: T1, 5-hydroxytryptamine receptor 7; assay: Antagonist activity at human 5-HT7 receptor expressed in HEK293 cells assessed as inhibition of Gs protein-mediated cAMP accumulation by luminescence-based assay relative to SB269970; type: functional, cell-based
In short: (§3)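 HEK293 cells transiently transfected by calcium phosphate with human 5-HT7R and GloSensor-22F cAMP biosensor. After 5-6 h recovery, loaded with GloSensor reagent in HBSS/20 mM HEPES, pH 7.4. Test compounds at 0.01 nM-100 μM final; antagonist mode uses 5-HT stimulation. Luminescence read. Data normalised to 5-HT or SB269970 (100%) and vehicle (0%). Three experiments, at least triplicate.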

Homo sapiens [14] = organism: Homo sapiens; assay: Selectivity index, ratio of Ki for human 5-HT2A receptor to Ki for human 5-HT7 receptor; in short: as §2
[15] = target: T1, 5-hydroxytryptamine receptor 7; assay: Inverse agonist activity at human 5-HT7 receptor expressed in HEK293 cells assessed as decrease in Gs protein-mediated cAMP accumulation by luminescence-based assay; type: functional, cell-based; in short: as §3
[16] = target: 5-hydroxytryptamine receptor 6 (Homo sapiens, UniProt P50406); assay: Displacement of [3H]LSD from human 5-HT6 receptor expressed in HEK cell membranes after 1.5 hrs by microbeta scintillation counting method; in short: as §1
5-hydroxytryptamine receptor 6, sequence (P50406 whole entry): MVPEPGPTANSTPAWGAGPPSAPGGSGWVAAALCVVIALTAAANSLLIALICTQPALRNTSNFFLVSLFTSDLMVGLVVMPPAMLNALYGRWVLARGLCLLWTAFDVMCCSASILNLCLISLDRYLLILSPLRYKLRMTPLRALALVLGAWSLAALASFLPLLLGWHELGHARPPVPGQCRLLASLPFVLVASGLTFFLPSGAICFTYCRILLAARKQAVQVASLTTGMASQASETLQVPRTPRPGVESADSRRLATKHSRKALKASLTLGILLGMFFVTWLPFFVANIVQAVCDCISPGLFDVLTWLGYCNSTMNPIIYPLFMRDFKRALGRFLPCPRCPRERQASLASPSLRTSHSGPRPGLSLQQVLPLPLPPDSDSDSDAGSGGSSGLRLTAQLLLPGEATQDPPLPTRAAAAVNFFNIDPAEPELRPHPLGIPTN

[17] = target: 5-hydroxytryptamine receptor 1B (Homo sapiens, UniProt P28222); assay: Displacement of [3H]LSD from human 5-HT1B receptor expressed in HEK cell membranes after 1.5 hrs by microbeta scintillation counting method; in short: as §1
5-hydroxytryptamine receptor 1B, sequence (P28222 whole entry): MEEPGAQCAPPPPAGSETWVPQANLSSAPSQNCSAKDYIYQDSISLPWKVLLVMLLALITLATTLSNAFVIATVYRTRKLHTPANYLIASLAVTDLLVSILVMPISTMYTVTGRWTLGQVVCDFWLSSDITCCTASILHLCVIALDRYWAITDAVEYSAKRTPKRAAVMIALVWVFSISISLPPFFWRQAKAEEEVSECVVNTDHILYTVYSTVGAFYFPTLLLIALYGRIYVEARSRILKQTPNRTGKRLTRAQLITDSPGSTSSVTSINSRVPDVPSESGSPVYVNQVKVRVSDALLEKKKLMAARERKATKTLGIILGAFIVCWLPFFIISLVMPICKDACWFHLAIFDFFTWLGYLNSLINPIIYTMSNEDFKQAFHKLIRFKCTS

Homo sapiens [18] = organism: Homo sapiens; assay: Selectivity index, ratio of Ki for human 5-HT6 receptor to Ki for human 5-HT7 receptor; in short: as §2
[19] = target: 5-hydroxytryptamine receptor 2A (Homo sapiens, UniProt P28223); assay: Displacement of [3H]LSD from human 5-HT2A receptor expressed in HEK cell membranes after 1.5 hrs by microbeta scintillation counting method; in short: as §1
5-hydroxytryptamine receptor 2A, sequence (P28223 whole entry): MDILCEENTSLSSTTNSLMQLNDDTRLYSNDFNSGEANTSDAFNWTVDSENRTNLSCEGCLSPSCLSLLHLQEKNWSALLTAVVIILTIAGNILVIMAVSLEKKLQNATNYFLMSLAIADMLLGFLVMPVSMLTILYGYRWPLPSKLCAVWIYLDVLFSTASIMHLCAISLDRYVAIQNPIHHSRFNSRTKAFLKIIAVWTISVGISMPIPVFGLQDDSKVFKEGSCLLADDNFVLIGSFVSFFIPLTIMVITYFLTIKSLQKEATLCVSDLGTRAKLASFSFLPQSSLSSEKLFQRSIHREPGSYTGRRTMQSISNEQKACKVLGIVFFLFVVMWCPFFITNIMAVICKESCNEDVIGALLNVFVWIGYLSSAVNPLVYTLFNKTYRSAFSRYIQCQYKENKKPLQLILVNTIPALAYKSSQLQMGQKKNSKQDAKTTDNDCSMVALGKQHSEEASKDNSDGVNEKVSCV

[20] = target: 5-hydroxytryptamine receptor 2B (Homo sapiens, UniProt P41595); assay: Displacement of [3H]LSD from human 5-HT2B receptor expressed in HEK cell membranes after 1.5 hrs by microbeta scintillation counting method
5-hydroxytryptamine receptor 2B, sequence (P41595 whole entry): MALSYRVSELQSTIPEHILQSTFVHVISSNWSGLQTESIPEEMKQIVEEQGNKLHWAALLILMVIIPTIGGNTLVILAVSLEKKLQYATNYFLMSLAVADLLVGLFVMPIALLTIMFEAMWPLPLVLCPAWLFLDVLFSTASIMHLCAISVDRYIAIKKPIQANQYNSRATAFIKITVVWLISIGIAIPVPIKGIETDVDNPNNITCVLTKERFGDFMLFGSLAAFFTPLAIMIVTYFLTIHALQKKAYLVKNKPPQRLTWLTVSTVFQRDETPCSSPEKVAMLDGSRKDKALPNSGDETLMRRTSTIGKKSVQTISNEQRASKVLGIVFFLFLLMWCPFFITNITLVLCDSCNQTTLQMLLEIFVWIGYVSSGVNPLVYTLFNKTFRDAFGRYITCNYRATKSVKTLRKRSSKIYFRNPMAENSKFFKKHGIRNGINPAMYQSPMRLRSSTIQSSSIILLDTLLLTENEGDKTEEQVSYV

Homo sapiens [21] = organism: Homo sapiens; assay: Selectivity index, ratio of Ki for human 5-HT3 receptor to Ki for human 5-HT7 receptor; in short: as §2
[22] = target: T1, 5-hydroxytryptamine receptor 7; assay: Antagonist activity at tTA containing TCS cleavage site-fused 5-HT7 receptor (unknown origin) expressed in tTA-dependent luciferase reporter/TEV-fused beta-arrestin2 expressing HTLA cells assessed as inhibition of 5-HT-induced beta-arrestin2 recruitment after 22 hrs by Tango assay; type: functional, cell-based
Mus musculus [23] = assay: Sleep promoting activity in C57B1/6J mouse assessed as duration of total non-rapid eye movement sleep time at 30 mg/kg, ip measured over 8 hrs by electroencephalogram method (reference value: 252 +/- 22.7 mins); type: functional
In short: (§4)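 Adult male C57Bl/6J mice, 10 weeks old, with parietal EEG screw electrodes implanted under ketamine. EEG and EMG recorded for 8 h from 9 AM, starting one day before dosing as baseline. On test day, 30 mg/kg i.p. at the start of the light phase, with EEG/EMG recorded for 8 h and scored in 2-h bins. n = 6-9 per group; mean ± SEM versus vehicle.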

Mus musculus [24] = assay: Sleep promoting activity in C57B1/6J mouse assessed as decrease in total rapid eye movement sleep time at 30 mg/kg, ip measured over 8 hrs by electroencephalogram method; type: functional; set-up: scale not given: the % may be the effect or the level left; in short: as §4
[25] = target: T1, 5-hydroxytryptamine receptor 7; assay: Displacement of [3H]LSD from human 5-HT7 receptor expressed in HEK cell membranes at 10 uM after 1.5 hrs by microbeta scintillation counting method
In short: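 [3H]LSD binding to recombinant 5-HT7R membranes in Tris-HCl/MgCl2/EDTA buffer, pH 7.4, 1.5 h at room temperature, filtration and scintillation counting. Percent inhibition at a single 10 μM test concentration.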

[26] = target: T1, 5-hydroxytryptamine receptor 7; assay: Displacement of [3H]LSD from human 5-HT7 receptor expressed in HEK cell membranes after 1.5 hrs by microbeta scintillation counting method
Homo sapiens [27] = organism: Homo sapiens; assay: Selectivity index, ratio of Ki for human 5-HT1E receptor to Ki for human 5-HT7 receptor; in short: as §2
Homo sapiens [28] = organism: Homo sapiens; assay: Selectivity index, ratio of Ki for human 5-HT1D receptor to Ki for human 5-HT7 receptor; in short: as §2
Homo sapiens [29] = organism: Homo sapiens; assay: Selectivity index, ratio of Ki for human 5-HT5A receptor to Ki for human 5-HT7 receptor; in short: as §2

5-hydroxytryptamine receptor 4, sequence (Q13639 whole entry): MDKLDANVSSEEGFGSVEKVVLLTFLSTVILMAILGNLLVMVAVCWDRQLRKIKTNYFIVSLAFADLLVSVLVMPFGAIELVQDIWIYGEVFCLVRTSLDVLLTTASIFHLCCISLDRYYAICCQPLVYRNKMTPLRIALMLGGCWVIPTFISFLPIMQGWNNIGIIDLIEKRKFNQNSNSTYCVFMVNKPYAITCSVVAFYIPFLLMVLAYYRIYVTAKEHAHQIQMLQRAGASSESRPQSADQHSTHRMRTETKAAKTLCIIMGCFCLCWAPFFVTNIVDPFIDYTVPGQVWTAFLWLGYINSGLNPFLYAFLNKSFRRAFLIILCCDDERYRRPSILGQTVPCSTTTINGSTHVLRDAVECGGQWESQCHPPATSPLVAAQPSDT

Row | SMILES | Ki [1] [nM] | Ki [2] [nM] | Emax [3] [%] | Ratio Ki (Homo sapiens [4]) | Ki [5] [nM] | Ki [6] [nM] | Ki [7] [nM] | Ki [8] [nM] | IC50 [9] [nM] | Ki [10] [nM] | Ratio Ki (Homo sapiens [11]) | EC50 [12] [nM] | Imax [13] [%] | Ratio Ki (Homo sapiens [14]) | Activity [15] | Ki [16] [nM] | Ki [17] [nM] | Ki [19] [nM] | Ki [20] [nM] | inhibition [22] | further results
1 | Clc1ccc(-c2noc3c2CCNCC3)cc1 | > 10000 | > 10000 | 47.1 | 3.5 | > 10000 | > 10000 | 303 | > 10000 | 3970 | 1100 | 15.7 | 113 | 94.9 | 5.7 | Active | 360 | > 10000 | 399 | 247 | inactive | Ratio Ki (Homo sapiens [18]): 5.1; Ratio Ki (Homo sapiens [21]): 4.3
2 | CC1CCN(CC[C@H]2CCCN2S(=O)(=O)c2cccc(O)c2)CC1 | – | – | < 20 | – | – | – | – | – | – | – | – | – | – | – | Active | – | – | – | – | – | Time (Mus musculus [23]): 252 min; Activity (Mus musculus [24]): 37.1%
3 | Cc1ccccc1-c1noc2c1CCNCC2 | – | – | – | – | – | – | – | – | – | – | – | – | – | – | – | – | – | – | – | – | inhibition [25]: < 50%; Ki [26]: > 10000 nM
4 | Cc1ccc(-c2n[nH]c3c2CCNCC3)cc1 | > 10000 | > 10000 | 50.9 | 2.3 | 890 | 165 | > 10000 | > 10000 | 2560 | 296 | 6.3 | 165 | 97.4 | 3.4 | Active | 109 | > 10000 | 159 | 106 | inactive | Ratio Ki (Homo sapiens [27]): 18.9; Ratio Ki (Homo sapiens [28]): 3.5; Ratio Ki (Homo sapiens [18]): 2.3
5 | Fc1ccc(-c2noc3c2CCNCC3)cc1 | > 10000 | 1230 | 38.2 | 9.5 | > 10000 | > 10000 | 703 | > 10000 | 2460 | 785 | 14.8 | 135 | 98 | 8.9 | Active | > 10000 | > 10000 | 471 | 505 | inactive | Ratio Ki (Homo sapiens [29]): 23.2; Ratio Ki (Homo sapiens [21]): 13.3
